Data set [1] concerns the target T1, DNA repair protein RAD51 homolog 1 (Homo sapiens, UniProt Q06609).
T1 sequence (Q06609 whole entry): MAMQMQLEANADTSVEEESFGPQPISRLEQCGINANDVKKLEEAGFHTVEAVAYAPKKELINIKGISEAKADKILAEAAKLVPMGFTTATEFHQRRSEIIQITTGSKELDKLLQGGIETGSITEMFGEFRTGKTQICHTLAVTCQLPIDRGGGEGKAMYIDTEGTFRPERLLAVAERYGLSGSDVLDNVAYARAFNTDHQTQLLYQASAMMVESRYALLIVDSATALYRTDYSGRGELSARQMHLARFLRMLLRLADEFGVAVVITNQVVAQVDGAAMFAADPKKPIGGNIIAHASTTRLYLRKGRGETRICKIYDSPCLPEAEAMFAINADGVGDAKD
Kind of data set: Inhibition of human N-terminal 6-histidine/Avi-tagged recombinant RAD51 expressed in Escherichia coli BL21(DE3) assessed as D-loop formation using 5'-32P-labeled 90-mer ssDNA as substrate preincubated for 10 mins followed by substrate addition with subsequent incubation with substrate for 5 mins measured after 20 mins in presence of supercoiled pRS306 dsDNA by agarose gel electrophoresis.

Data set [2] has as its target T2, DNA repair protein RAD51 homolog 1 (Homo sapiens) (UniProt Q06609).
T2 sequence (whole entry): T1 sequence (Q06609 whole entry)
The note with it: 5 to 100 uM.

For data set [3], the target named is T1, DNA repair protein RAD51 homolog 1. Put plainly: Inhibition of Escherichia coli BL21(DE3) expressing human N-terminal 6-histidine/Avi-tagged RAD51 binding to circular pRS306 virion ssDNA preincubated for 40 mins followed by ssDNA addition measured after 5 mins by agarose gel electrophoresis.
Data set [4] has the same target. Put plainly: Effect on stabilization of Escherichia coli BL21(DE3) expressing human N-terminal 6-histidine/Avi-tagged RAD51-circular pRS306 virion ssDNA nucleoprotein filament at 30 uM after 40 mins in presence of NaCl by SYBR gold staining based agarose gel electrophoresis. It is filed as ADME.
Data set [5] has the same target. Put plainly: Inhibition of Escherichia coli BL21(DE3) expressing human N-terminal 6-histidine/Avi-tagged RAD51 binding to 5'-Alexa488-oligo-dT45 ssDNA preincubated for 40 mins followed by substrate addition measured after 40 mins by fluorescence polarization based microplate method. Put shortly: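 Human RAD51 preincubated with compound in DMSO at 37 °C for 40 min, then 5'-Alexa488-oligo-dT45 added and incubated another 40 min at 37 °C. Buffer: 20 mM HEPES pH 7.5, 2 mM ATP, 10 mM MgCl2, 0.1 mM TCEP. IC50 from least-squares dose–response fits with standard error.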
(Polarisation of emitted light reports the rotation of a fluorescent probe.)

Data set [6] relates to HEK293. Put plainly: Induction of single strand annealing activity in human HEK293-SA-GFP cells transfected with pCBASce expressing I-Sce-I up to 40 uM at 24 hrs post transfection by 7-aminoactinomycin D staining based flow cytometry. It is filed as functional, cell-based. In a few lines:
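293-DR-GFP (HR) or 293-SA-GFP (SSA) reporter cells electroporated (325 V, 975 µF) with 37.5 µg/mL I-SceI plasmid pCBASce or empty pCAGGS control. Seeded in complete DMEM + 0.5% DMSO with compound added at transfection, grown out 24 h. Cells resuspended with 1 µg/mL 7-AAD for flow cytometry, dead/apoptotic cells gated out, GFP-positive fraction scored among live cells.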

The target in data set [7] is T1, DNA repair protein RAD51 homolog 1. Put plainly: Inhibition of IR-induced RAD51 accumulation in HEK293-DR-GFP cells subnuclear foci at 20 uM after 8 hrs by fluorescence microscopy. It is filed as cell-based. Put shortly:
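293-DR-GFP cells grown on coverslips for 2 days, X-irradiated at 1.5 Gy/min, fixed after 0, 2, 4 or 8 h outgrowth. Paraformaldehyde fixation and Triton permeabilization. Stained with rabbit anti-RAD51 plus anti-RPA or anti-γH2AX, DAPI counterstain. At least 100 nuclei scored per condition.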

Data set [8] relates to HEK293. Put plainly: Effect on RAD51 levels in cytosol of HEK293-DR-GFP cells at 20 uM after 8 hrs by Western blot analysis. It is filed as ADME, cell-based. To be noted: human. Put shortly:
(§1)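 Subconfluent 293-DR-GFP cells grown with compound for the indicated time. Fractionated at 4 °C: hypotonic buffer on ice 15 min (cytosol); pellet in hypotonic buffer + 0.5 M NaCl 15 min (soluble nuclear); RIPA extraction three times 5 min, insoluble pellet kept (chromatin). Fractions run on 10% SDS-PAGE, blotted to PVDF, probed with rabbit anti-RAD51 (1:2000) or anti-PCNA (1:1000), read by ECL.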

Data set [9] concerns HEK293. Kind of data set: Effect on RAD51 levels in soluble nuclear fraction of HEK293-DR-GFP cells at 20 uM after 8 hrs by Western blot analysis. In kind it is ADME, cell-based. The note with it: human, hek293, 8 h. In a few lines:
as §1
A general note: Immunoblotting shows a protein as a band on a membrane.

In data set [10] the test system is HEK293. Kind of data set: Effect on RAD51 levels in chromatin fraction of HEK293-DR-GFP cells at 20 uM after 8 hrs by Western blot analysis. It is filed as cell-based. The note with it: human, hek293, 8 h. In a few lines: as §1
For data set [11], the target named is T1, DNA repair protein RAD51 homolog 1. Put plainly: Effect on stabilization of Escherichia coli BL21(DE3) expressing human N-terminal 6-histidine/Avi-tagged RAD51-circular pRS306 virion ssDNA nucleoprotein filament at 100 uM after 40 mins in presence of NaCl by SYBR gold staining based agarose gel electrophoresis. It is filed as ADME.
For data set [12], the system named is Saccharomyces cerevisiae. Put plainly: Inhibition of Saccharomyces cerevisiae RAD51 D-loop activity using 5'-32P-labeled 90-mer ssDNA as substrate up to 100 uM preincubated for 10 mins followed by substrate addition with subsequent incubation with substrate for 5 mins measured after 20 mins in presence of supercoiled pRS306 dsDNA by agarose gel electrophoresis. Put shortly:
(§2)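 Yeast Rad51 (1 µM) with Rad52 (2 µM), or E. coli RecA (0.4 µM), preincubated with compound at 37 °C for 10 min. 32P 90-mer ssDNA added with 1 mM MgCl2 for 5 min, then supercoiled pRS306 with MgCl2 raised to 10 mM for 20 min. dsDNA step in 20 mM HEPES pH 7.5, 2 mM ATP, 10 nM ssDNA, 4.5 nM dsDNA. Read by agarose gel and phosphorimaging.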

For data set [13], the system named is Saccharomyces cerevisiae. Kind of data set: Inhibition of Saccharomyces cerevisiae RAD52 D-loop activity using 5'-32P-labeled 90-mer ssDNA as substrate up to 100 uM preincubated for 10 mins followed by substrate addition with subsequent incubation with substrate for 5 mins measured after 20 mins in presence of supercoiled pRS306 dsDNA by agarose gel electrophoresis. In a few lines: as §2

The test system of a further data set is Escherichia coli. Kind of data set: Inhibition of Escherichia coli RecA D-loop activity using 5'-32P-labeled 90-mer ssDNA as substrate up to 100 uM preincubated for 10 mins followed by substrate addition with subsequent incubation with substrate for 5 mins measured after 20 mins in presence of supercoiled pRS306 dsDNA by agarose gel electrophoresis. In a few lines: as §2

The test system of another data set is U2OS. Kind of data set: Cytotoxicity against human U2OS cells assessed as cell survival treated with ionizing radiation followed by compound addition after 7 to 11 days by crystal violet staining based colony counting method. It is filed as functional. In a few lines:
(§3)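 Cells grown to subconfluence, X-irradiated at 1.5 Gy/min, trypsinized and seeded at 1000–1500 cells/well in complete medium with 0.5% DMSO plus compound at the indicated dose, kept through outgrowth. Incubated 7–11 days until colonies of ≥50 cells. Stained ≥30 min at room temperature in 6% glutaraldehyde + 0.5% crystal violet, then counted automatically. PC-3 grown in DMEM:F12 (1:1) with 10% FCS.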

The subject of a further data set is PC-3. Kind of data set: Cytotoxicity against human PC3 cells assessed as cell survival treated with ionizing radiation followed by compound addition after 7 to 11 days by crystal violet staining based colony counting method. It is filed as functional. In a few lines:
as §3

The next data set deals with MCF7. Put plainly: Cytotoxicity against human MCF7 cells assessed as cell survival treated with ionizing radiation followed by compound addition after 7 to 11 days by crystal violet staining based colony counting method. In kind it is functional. Put shortly:
as §3

In data set [14] the target is T1, DNA repair protein RAD51 homolog 1. Put plainly: Inhibition of RAD51-mediated homologous recombination in human HEK293-DR-GFP cells transfected with pCBASce expressing I-Sce-I after 24 hrs following transfection by 7-aminoactinomycin D staining based flow cytometry. (In general: A flow cytometer gives signals particle by particle.)
The target is the same in data set [15]. Put plainly: Inhibition of Escherichia coli BL21(DE3) expressing human N-terminal 6-histidine/Avi-tagged RAD51 binding to 5'-Alexa488-oligo-dT45 ssDNA at 5 to 100 uM preincubated for 40 mins followed by substrate addition measured after 40 mins by fluorescence polarization based microplate method. The note with it: read-out: Imax. Put shortly: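 Human RAD51 preincubated with compound in DMSO at 37 °C for 40 min, then 5'-Alexa488-oligo-dT45 added and incubated another 40 min at 37 °C. Buffer: 20 mM HEPES pH 7.5, 2 mM ATP, 10 mM MgCl2, 0.1 mM TCEP. Final: 0.2 µM RAD51, 2.22 nM ssDNA, 30 mM NaCl, 4% DMSO. Fluorescence polarization read at 485/535 nm. IC50 from least-squares dose–response fits with standard error.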

Data set [16] has as its target T2, DNA repair protein RAD51 homolog 1 (Homo sapiens). The note with it: 40 uM.

The values that follow come from ChEMBL document CHEMBL3822453 (J Med Chem, 2016).

Activity calls are given as the source filed them. The rule behind the calls is not given here. Some results are limits rather than exact numbers.

By IC50 is commonly meant the concentration needed to halve the response being measured. Regarding `CN(C)c1ccc(-c2nc3cc(F)ccc3n3cccc23)cc1`, the IC50 in [1] is above 100 µM. Consider `COc1ccc2c(c1)nc(-c1ccc(N)cc1)c1cccn12`, for which the Imax in [2] was 100%. As to `FC(F)(F)Oc1ccc(-c2nc3ccccc3n3cccc23)cc1`, the IC50 in [1] was above 100 µM. As for `O=C1C(Cl)=C(N2CCOCC2)C(=O)N1c1ccc(Cl)c(Cl)c1`, the results for the Activity entry in data set [3] and in data set [4] were “Dose-dependent effect” and “Active”, respectively.

The molecule `Oc1ccc2c(c1)nc(-c1cccnc1)c1cccn12` returned an Imax in [2] of 53%. Turning to `c1ccc2c(c1)nc(-c1ccc(N3CCOCC3)cc1)c1cccn12`, the IC50 in data set [5] was above 100 µM. The Imax in data set [2] is 68%.

With `COc1ccc2c(c1)nc(-c1ccc(N(C)C)cc1)c1cccn12`, the Imax in [2] stood at 67%.

As for `COc1ccc2c(c1)nc(-c1ccc(O)cc1)c1cccn12`, in data set [2], the Imax was 13%.

`c1ccc2c(c1)nc(-c1ccncc1)c1cccn12` came in with an IC50 in data set [5] above 100 µM. In turn, `COc1ccc2c(c1)NC(c1ccc(N(C)C)cc1)c1cccn1-2` (racemic) had an Imax in data set [2] of 17%. As a reminder, the inhibition is the drop in the measured response relative to a control, in per cent. For the molecule `CCNc1ccc(-c2nc3ccccc3n3cccc23)cc1`, in the data set with HEK293 [6], the outcome was inactive. The “inhibition (INH)” value in data set [7] is on record as “Not Active”. The Activity result in the data set with HEK293 [8] was “Non-toxic”; in the data set on HEK293 [9], “Non-toxic”; with HEK293 [10] it was “Non-toxic”; in data set [11] it was “Not Active”; in data set [4], “Not Active”. The inhibition entry with Saccharomyces cerevisiae [12], in the data set on Saccharomyces cerevisiae [13] and in the data set on Escherichia coli was “inactive” each time. Further, the result in the data set with U2OS, with PC-3 and in the data set on MCF7 was Active. Besides, in data set [2], the Imax is 91%. With `COc1ccc2c(c1)nc(-c1ccc([N+](=O)[O-])cc1)c1cccn12`, the IC50 in data set [1] was above 100 µM. For the molecule `CN(C)c1ccc(-c2nc3cc(O)ccc3n3cccc23)cc1`, the Imax in data set [2] stood at 91%. Take `c1ccc2c(c1)nc(-c1ccc(N3CCCC3)cc1)c1cccn12`: in data set [1], the IC50 is above 100 µM.

Take `COc1ccc2c(c1)NC(c1ccc(N(C)C)cc1)c1cccn1-2` (stereo in doubt; 1) [listing 1 of 2 here]: the results for the IC50 in [1] and in [14] were 21.3 µM and 13.1 µM, respectively. The Emax in data set [15] was found to be 33%. Turning to `COc1ccc2c(c1)NC(c1ccc(N(C)C)cc1)c1cccn1-2` (stereo in doubt; 1) [listing 2 of 2 here], in [2], the Imax came to 74%. In [16], the inhibition was 83%. On to `O=[N+]([O-])c1ccc(-c2nc3cc(O)ccc3n3cccc23)cc1`, for which, in [1], the IC50 was above 100 µM. For the molecule `O=[N+]([O-])c1cccc(-c2nc3ccccc3n3cccc23)c1`, the IC50 in data set [1] and in [5] was above 100 µM in each case. Regarding `CN(C)c1ccc(-c2nc3cc(F)c(F)cc3n3cccc23)cc1`, the IC50 in data set [1] was above 100 µM. Still for that read-out and setting: then `c1ccc2c(-c3nc4ccccc4n4cccc34)cccc2c1`, with above 100 µM. For the molecule `C1=C(c2nc3ccccc3n3cccc23)CCCC1`, the IC50 in data set [1] was above 100 µM. As for `Nc1cccc(-c2nc3ccccc3n3cccc23)c1`, the IC50 in data set [5] is above 100 µM. Turning to `COc1ccc2c(c1)nc(-c1cccnc1)c1cccn12`, the IC50 in [5] is above 100 µM. Also, the Imax in data set [2] stood at 74%. On to `Oc1ccc(-c2nc3ccccc3n3cccc23)cc1`, for which the IC50 in data set [1] and in [5] was above 100 µM in each case. For `O=[N+]([O-])c1ccc(-c2nc3ccccc3n3cccc23)cc1`, the IC50 in data set [1] and in [5] was above 100 µM in each case.
